# Results reported in ChEMBL document CHEMBL1134459 (J Med Chem, 2001).
# Legend:
# Mus musculus [1] = experiment: Efficacy in lBAL sICAM-1 at 30 mg/kg of oral dosing in an inhaled allergen-induced cell influx in mice.; assay type: functional
# Outline: (§1)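 Mouse inhaled-allergen model. Compounds or vehicle (0.2% methylcellulose) given orally 18 h and 1 h before the first of two allergen inhalations. Lungs lavaged 24-27 h after the first inhalation. Read-outs were lavage cell count (no./µL), neutrophil and eosinophil percentages, and soluble ICAM-1 in serum and BAL 24 h after antigen. Values are mean ± SE.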
# Mus musculus [2] = experiment: Efficacy in lavage cells at 30 mg/kg of oral dosing in an inhaled allergen-induced cell influx in mice.; assay type: functional; outline: as §1
# Mus musculus [3] = experiment: % Efficacy in eosinophils at 30 mg/kg of oral dosing in an inhaled allergen-induced cell influx in mice.; assay type: functional, Eosinophil; outline: as §1
# Mus musculus [4] = experiment: Efficacy in serum sICAM-1 at 30 mg/kg of oral dosing in an inhaled allergen-induced cell influx in mice.; assay type: functional; outline: as §1
# Mus musculus [5] = experiment: % Efficacy in neutrophils at 30 mg/kg of oral dosing in an inhaled allergen-induced cell influx in mice.; assay type: functional; outline: as §1
# [6] = molecular target: T1, Intercellular adhesion molecule 1 (Homo sapiens, UniProt P05362); experiment: In vitro inhibitory potency compared to IL1-beta induced Intercellular adhesion molecule-1 expression in human endothelial cells (ELISA assay); assay type: cell-based, Endothelial cell
# Outline: (§2)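 Primary HUVECs plated at 5 × 10^4 cells/mL in EBM/2% FBS with growth supplements; next day compound added, 24 h at 37 °C, then IL-1β substituted for TNFα as inducer, 6 h at 37 °C. Cell ELISA: mouse monoclonal anti-ICAM-1 or anti-E-selectin (ELAM-1) overnight at 4 °C, HRP donkey anti-mouse IgG, OPD, absorbance 490 nm.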
# [7] = Inhibition of intercellular adhesion molecule-1 (ICAM1) in human endothelial cells; conditions: endothelial cell
# [8] = molecular target: T2, Vascular cell adhesion protein 1 (Homo sapiens) (UniProt P19320); conditions: Endothelial cell
# T2 sequence (whole entry): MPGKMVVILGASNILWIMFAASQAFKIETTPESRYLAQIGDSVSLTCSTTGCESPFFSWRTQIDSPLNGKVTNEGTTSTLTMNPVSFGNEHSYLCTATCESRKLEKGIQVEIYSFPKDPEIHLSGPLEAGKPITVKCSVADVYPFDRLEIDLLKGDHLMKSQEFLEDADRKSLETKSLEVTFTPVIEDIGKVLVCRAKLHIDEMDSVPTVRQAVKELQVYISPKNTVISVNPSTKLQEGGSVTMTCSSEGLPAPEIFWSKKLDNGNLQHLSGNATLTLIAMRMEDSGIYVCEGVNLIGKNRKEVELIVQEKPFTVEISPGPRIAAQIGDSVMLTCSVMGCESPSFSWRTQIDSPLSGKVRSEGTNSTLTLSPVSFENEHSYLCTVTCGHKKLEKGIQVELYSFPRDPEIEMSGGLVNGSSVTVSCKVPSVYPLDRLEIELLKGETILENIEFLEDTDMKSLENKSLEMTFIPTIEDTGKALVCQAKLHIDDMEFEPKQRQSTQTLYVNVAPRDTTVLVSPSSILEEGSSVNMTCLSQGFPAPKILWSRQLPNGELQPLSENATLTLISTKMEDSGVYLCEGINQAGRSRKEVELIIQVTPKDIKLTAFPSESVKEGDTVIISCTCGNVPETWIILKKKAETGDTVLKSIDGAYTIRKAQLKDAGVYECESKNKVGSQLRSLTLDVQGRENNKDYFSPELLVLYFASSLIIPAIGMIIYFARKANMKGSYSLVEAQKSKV
# [9] = Toxicity in HUVEC cell lysates; assay type: cell-based, Lysate; conditions: human
# Outline: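 Primary HUVECs were plated at 5 × 10^4 cells/mL in EBM/2% FBS with human EGF, bovine brain extract and gentamicin. The next day, compounds were added, at up to 100 µM. TNFα was then added as in the cell ELISA. About 24 h after compound addition, MTS reagent was added, cells were incubated a further 2 h at 37 °C, and absorbance was read at 490 nm.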
# [10] = molecular target: T1, Intercellular adhesion molecule 1; experiment: In vitro inhibitory potency compared to PMA induced Intercellular adhesion molecule-1 expression in human endothelial cells (ELISA assay); assay type: cell-based, Endothelial cell
# Outline: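 Primary HUVECs seeded at 5 × 10^4 cells/mL in EBM/2% FBS with EGF, bovine brain extract and gentamicin. Compound added next day for 24 h at 37 °C, then inducer (IL-1β or PMA, level not stated) for 6 h at 37 °C. Whole-cell ELISA used mouse monoclonal anti-ICAM-1 or anti-VCAM-1, HRP donkey anti-mouse IgG and OPD, read at 490 nm. Run in triplicate.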
# [11] = molecular target: T3, E-selectin (Homo sapiens) (UniProt P16581); experiment: In vitro inhibitory potency compared to PMA induced Selectin E expression in human endothelial cells (ELISA assay) at 1 uM; assay type: cell-based; conditions: Endothelial cell
# T3 sequence (whole entry): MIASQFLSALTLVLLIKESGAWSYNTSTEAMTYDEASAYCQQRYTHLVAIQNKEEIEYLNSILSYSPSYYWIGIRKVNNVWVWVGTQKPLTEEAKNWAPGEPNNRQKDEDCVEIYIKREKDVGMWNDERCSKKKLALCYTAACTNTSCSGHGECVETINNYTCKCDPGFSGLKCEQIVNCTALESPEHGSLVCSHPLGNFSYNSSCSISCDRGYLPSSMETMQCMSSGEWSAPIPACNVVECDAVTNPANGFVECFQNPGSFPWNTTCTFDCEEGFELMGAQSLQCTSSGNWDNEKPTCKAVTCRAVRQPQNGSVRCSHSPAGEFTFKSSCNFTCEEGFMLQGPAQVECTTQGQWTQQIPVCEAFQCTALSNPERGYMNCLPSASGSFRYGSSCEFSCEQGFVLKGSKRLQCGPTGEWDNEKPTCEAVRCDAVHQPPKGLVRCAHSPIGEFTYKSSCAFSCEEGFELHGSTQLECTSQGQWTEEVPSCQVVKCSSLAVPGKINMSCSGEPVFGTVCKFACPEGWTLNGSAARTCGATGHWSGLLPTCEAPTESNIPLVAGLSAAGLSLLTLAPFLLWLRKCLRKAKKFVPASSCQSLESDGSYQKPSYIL
# Outline: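 HUVEC whole-cell ELISA with PMA substituted for TNFα as inducer. Compound preincubated 24 h at 37 °C, then 6 h induction at 37 °C. E-selectin detected with mouse monoclonal antibody and HRP anti-mouse IgG, OPD development, A490. Value given as percent inhibition at a single concentration of 1 µM.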
# [12] = Inhibition of selectin E in human endothelial cells; conditions: endothelial cell
# [13] = molecular target: T1, Intercellular adhesion molecule 1; experiment: In vitro inhibitory potency compared to TNF-alpha induced Intercellular adhesion molecule-1 expression in human endothelial cells (ELISA assay); assay type: cell-based, Endothelial cell
# Outline: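 Primary HUVECs plated at 5 × 10^4 cells/mL in EBM/2% FBS with growth supplements; next day compound added, 24 h at 37 °C, then TNFα to 5 ng/mL final, 6 h at 37 °C. Cell ELISA: mouse monoclonal anti-ICAM-1 overnight at 4 °C, HRP donkey anti-mouse IgG, OPD, absorbance 490 nm; triplicate assay.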
# E-selectin [14] = molecular target: T4, E-selectin (Homo sapiens, UniProt P16581); experiment: In vitro inhibitory potency compared to IL1-beta induced Selectin E expression in human endothelial cells (ELISA assay); assay type: cell-based, Endothelial cell; outline: as §2
# T4 sequence (P16581 whole entry): T3 sequence (whole entry)
# E-selectin [15] = molecular target: T4, E-selectin; experiment: In vitro inhibitory potency compared to TNF-alpha induced Selectin E expression in human endothelial cells (ELISA assay); assay type: cell-based, Endothelial cell
# Outline: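 Whole-cell ELISA on primary HUVECs plated at 5 × 10^4 cells/mL in EBM/2% FBS with growth supplements. Compound preincubated 24 h at 37 °C, then inducer added (TNFα at 5 ng/mL final, or IL-1β or PMA in its place) for 6 h at 37 °C. Mouse monoclonal anti-E-selectin, anti-ICAM-1 or anti-VCAM-1 was applied overnight at 4 °C, then HRP anti-mouse IgG. Detection with OPD, A490. Triplicate assays.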
# T1 sequence (P05362 whole entry): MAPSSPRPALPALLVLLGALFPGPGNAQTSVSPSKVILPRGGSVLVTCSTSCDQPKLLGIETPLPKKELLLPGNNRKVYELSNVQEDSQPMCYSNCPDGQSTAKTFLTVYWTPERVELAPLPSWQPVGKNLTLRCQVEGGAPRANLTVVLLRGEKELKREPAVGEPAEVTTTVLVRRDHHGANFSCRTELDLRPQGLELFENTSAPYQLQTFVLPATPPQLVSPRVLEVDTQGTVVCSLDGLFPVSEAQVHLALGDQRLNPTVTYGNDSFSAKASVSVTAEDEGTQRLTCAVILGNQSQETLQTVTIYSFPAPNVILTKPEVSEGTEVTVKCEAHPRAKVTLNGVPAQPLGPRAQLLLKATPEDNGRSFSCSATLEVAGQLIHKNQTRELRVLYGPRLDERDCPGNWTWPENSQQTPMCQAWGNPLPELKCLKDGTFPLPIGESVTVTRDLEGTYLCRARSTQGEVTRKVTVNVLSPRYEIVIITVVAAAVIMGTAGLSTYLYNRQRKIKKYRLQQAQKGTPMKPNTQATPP
IC50 [6] [nM],IC50 [7] [nM],Inhibition at 1uM [8] [%],IC50 [10] [nM],inhibition [11] [%],IC50 [12] [nM],IC50 [13] [nM],IC50 (E-selectin [14]) [nM],IC50 (E-selectin [15]) [nM],Compound,Efficacy (Mus musculus [1]) [µg/mL],Efficacy (Mus musculus [2]) [number ul-1],Efficacy (Mus musculus [3]) [%],Efficacy (Mus musculus [4]) [µg/mL],Efficacy (Mus musculus [5]) [%],IC50 [9] [µM]
,,,,,,,,,CNC(=O)c1cc2c(Oc3ccc(C(F)(F)F)cc3)cncc2s1,1.89,107,10,19.6,48,
10,25,45,30,44,20,15,25,15,Cc1ccc(Sc2cncc3sc(C(N)=O)cc23)cc1,,,,,,152
